Data set [1] relates to HH signaling pathway (GLI-responsive firefly luciferase reporter). Nature of the data set: Dual luciferase reporter assay. In kind it is cell-based. As to conditions: for IC50: read-out: IC50 GLI-luc reporter.
A short description of data set [2]: Pharmacokinetics in Sprague–Dawley rats. In kind it is in vivo. As to conditions: rat; for AUC(0-inf) / AUC(0-t) / MRT inf / clearance / half-life / Cmax / Tmax: Sprague-Dawley, plasma; for Vss_obs: i.v. 1 mg/kg.
Another data set addresses hERG channel (Homo sapiens, UniProt Q12809). Nature of the data set: hERG inhibition. In kind it is cell-based.
A further data set addresses BRD4 (BD1) (Homo sapiens, UniProt O60885). Nature of the data set: Homogeneous time-resolved fluorescence binding assay, BRD4. As to conditions: for IC50: IC50 BRD4 (BD1), mean ± SD from three separate experiments.
The test system of the next data set is endogenous GLI2. Kind of data set: Western blot of endogenous GLI2 in light2 cells. In kind it is cell-based. As to conditions: 25 at 10 and 100 nmol/L, GDC-0449 100 nmol/L. Summed up: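 Light2 cells treated with test compound, lysed in LDS sample buffer, and run on SDS-PAGE. Immunoblotting used anti-GLI2 (1:1000), with GAPDH (1:5000) as reference.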
Data set [3] concerns SMOA1 MB allografts (SMO^W539L). Kind of data set: SMOA1 MB allograft model. In kind it is in vivo, nude mice. As to conditions: 20 mg/kg p.o., bid; Fig. 5A. Summed up:
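Primary SMOA1 MB allografts from ND2:SMOA1 transgenic mice grafted subcutaneously into nude mice. Dosing started at 100–150 mm3 tumour size: test compound p.o. twice daily, vehicle 0.5% CMC-Na, n ≥ 3 per group. Caliper measurement every 3 days; volume = 0.5 × length × width². Body weight tracked; group means ± SEM.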

The next data set relates to SMO wild MB. As to conditions: 20 mg/kg p.o., bid; cited from earlier work.

Where only a bound is given, the exact number is not on record here.

Sequence of hERG channel (Q12809 whole entry): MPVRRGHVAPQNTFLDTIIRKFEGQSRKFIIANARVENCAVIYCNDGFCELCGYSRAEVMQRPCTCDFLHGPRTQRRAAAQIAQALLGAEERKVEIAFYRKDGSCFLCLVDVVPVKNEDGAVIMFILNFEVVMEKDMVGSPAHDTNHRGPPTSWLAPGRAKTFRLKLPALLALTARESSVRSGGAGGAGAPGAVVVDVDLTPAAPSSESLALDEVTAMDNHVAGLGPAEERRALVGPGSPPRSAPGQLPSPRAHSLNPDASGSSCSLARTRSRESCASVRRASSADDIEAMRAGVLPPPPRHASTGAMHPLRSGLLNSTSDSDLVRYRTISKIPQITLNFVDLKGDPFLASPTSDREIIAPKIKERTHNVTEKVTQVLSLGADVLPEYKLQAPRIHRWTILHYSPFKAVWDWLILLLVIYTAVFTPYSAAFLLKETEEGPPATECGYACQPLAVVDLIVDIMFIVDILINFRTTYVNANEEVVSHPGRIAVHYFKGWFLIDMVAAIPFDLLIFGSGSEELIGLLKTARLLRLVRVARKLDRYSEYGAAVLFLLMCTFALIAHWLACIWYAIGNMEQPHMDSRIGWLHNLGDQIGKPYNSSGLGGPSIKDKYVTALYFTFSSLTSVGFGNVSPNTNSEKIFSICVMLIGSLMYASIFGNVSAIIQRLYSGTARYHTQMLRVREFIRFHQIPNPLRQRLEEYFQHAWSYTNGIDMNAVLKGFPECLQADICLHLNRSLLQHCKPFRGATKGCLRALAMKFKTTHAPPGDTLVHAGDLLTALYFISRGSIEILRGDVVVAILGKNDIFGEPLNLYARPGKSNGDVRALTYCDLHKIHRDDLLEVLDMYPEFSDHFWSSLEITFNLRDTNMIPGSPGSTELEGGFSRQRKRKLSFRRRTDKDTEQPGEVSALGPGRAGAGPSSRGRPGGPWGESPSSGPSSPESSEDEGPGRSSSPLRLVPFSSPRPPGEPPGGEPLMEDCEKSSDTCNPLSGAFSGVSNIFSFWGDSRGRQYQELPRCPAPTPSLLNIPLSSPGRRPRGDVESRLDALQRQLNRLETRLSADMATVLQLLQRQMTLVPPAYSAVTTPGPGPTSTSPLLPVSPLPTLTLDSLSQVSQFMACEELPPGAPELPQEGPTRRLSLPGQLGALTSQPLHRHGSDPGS

Take `Cn1cc(-c2cc(N3CCCS3(=O)=O)ccc2Oc2ccc(F)cc2F)c2c(F)c[nH]c2c1=O` [Compound 24]: the IC50 in data set [1] was found to be 0.93 ± 0.16 nM. In data set [2] (iv, 1 mg/kg), this compound had an AUC(0-inf) of 509 ng·h/mL, an AUC(0-t) of 509 ng·h/mL, an MRT inf of 45.6 min and a clearance of 33.2 mL/min/kg. The same compound had a half-life in data set [2] (iv, 1 mg/kg) of 33.6 min. In data set [2] (po, 3 mg/kg), the AUC(0-inf) came to 473 ng·h/mL, the exposure AUC(0-t) is 473 ng·h/mL, the Cmax came to 474 ng/mL and the MRT inf amounted to 75.6 min. Further, in data set [2] (po, 3 mg/kg), the Tmax stood at 30 min and the half-life was 57 min. This compound came in with a Vss_obs in data set [2] of 1.513 L/kg. This compound returned an IC50 at hERG channel above 40000 nM. The IC50 at BRD4 (BD1) worked out at 0.5 ± 0.06 nM.

On to `CCNC(=O)c1cc2c(-c3cc(N4CCCCS4(=O)=O)ccc3Oc3ccc(F)cc3F)cn(C)c(=O)c2[nH]1` [Compound 31], for which the IC50 in data set [1] came to 0.81 ± 0.24 nM. For the same compound, in data set [2] (iv, 1 mg/kg), the AUC(0-inf) turned out to be 217 ng·h/mL, the AUC(0-t) was found to be 213 ng·h/mL, the MRT inf turned out to be 34.2 min and the clearance worked out at 77.6 mL/min/kg. In data set [2] (iv, 1 mg/kg), this compound gave a half-life of 41.4 min. Besides, in data set [2] (po, 3 mg/kg), the AUC(0-inf) is 22.1 ng·h/mL, the AUC(0-t) is 18.3 ng·h/mL, the concentration peaked (Cmax) at 15.5 ng/mL and the MRT inf amounted to 143 min. In addition, in data set [2] (po, 3 mg/kg), the time to peak (Tmax) worked out at 19.8 min and the half-life is 93 min. For the same compound, in data set [2], the Vss_obs came to 3.512 L/kg. In addition, the IC50 against hERG channel stood at 11700 nM. Further, the IC50 on BRD4 (BD1) is 0.13 ± 0.005 nM.

With `CCNC(=O)c1cc2c(-c3cc(N4CCCS4(=O)=O)ccc3Oc3ccc(F)cc3F)cn(C)c(=O)c2[nH]1` [Compound 30], the IC50 in data set [1] was 0.05 ± 0.01 nM. In data set [2] (iv, 1 mg/kg), this compound returned an AUC(0-inf) of 278 ng·h/mL, an AUC(0-t) of 278 ng·h/mL, an MRT inf of 47.6 min and a clearance of 61.5 mL/min/kg. The compound also showed a half-life in data set [2] (iv, 1 mg/kg) of 40.8 min. Moreover, in data set [2] (po, 3 mg/kg), the AUC(0-inf) was 9.91 ng·h/mL, the AUC(0-t) was found to be 9.91 ng·h/mL, the Cmax was determined as 15.2 ng/mL and the MRT inf is 53.4 min. Besides, in data set [2] (po, 3 mg/kg), the Tmax stood at 15 min and the half-life is 81 min. Besides, the Vss_obs in data set [2] amounted to 2.891 L/kg. This compound returned an IC50 against hERG channel of 6400 nM. For the same compound, on BRD4 (BD1), the IC50 was found to be 0.6 ± 0.41 nM.

For the compound `CN(C)CCN1CCCN(c2ccc(Oc3ccc(F)cc3F)c(-c3cn(C)c(=O)c4[nH]ccc34)c2)S1(=O)=O` [Compound 18], the IC50 in data set [1] came out at 56.1 ± 8.25 nM; on BRD4 (BD1), 1.52 ± 0.72 nM.

Turning to `Cn1cc(-c2cc(N3CCC(CO)S3(=O)=O)ccc2Oc2ccc(F)cc2F)c2cc[nH]c2c1=O` (stereo not drawn) [Compound 12], the figures for the IC50 (in data set [1]; on BRD4 (BD1)) were 3.29 ± 0.14 nM and 0.25 ± 0.05 nM, respectively.

As to `CS(=O)(=O)c1ccc(C(=O)Nc2ccc(Cl)c(-c3ccccn3)c2)c(Cl)c1` [GDC-0449, reference compound], the “Effect on abundance of endogenous GLI2 proteins” value with endogenous GLI2 is “no effect”. Besides, the “Effect on tumor growth” value in data set [3] was “failed to affect the tumor growth”. Further, the “Tumor growth inhibition in SMO wild MB mice” value in the data set with SMO wild MB was “complete tumor growth inhibition”.

For the compound `CCS(=O)(=O)Nc1ccc(Oc2ccc(F)cc2F)c(-c2cn(C)c(=O)c3[nH]ccc23)c1` [Compound 2, N-(4-(2,4-difluorophenoxy)-3-(6-methyl-7-oxo-6,7-dihydro-1H-pyrrolo[2,3-c]pyridin-4-yl)phenyl)ethanesulfonamide, reference compound], the “fold selectivity for the HH pathway against BRD4 (fold less potent against BRD4)” value in data set [1] (BRD4 (BD1) IC50 vs GLI-luc IC50) is reported as around 10 fold. The IC50 in data set [1] worked out at 0.41 ± 0.34 nM. In addition, in data set [2] (iv, 1 mg/kg), the AUC(0-inf) was found to be 1200 ng·h/mL, the AUC(0-t) stood at 1190 ng·h/mL, the MRT inf stood at 187 min and the clearance is 17.6 mL/min/kg. The same compound showed a half-life in data set [2] (iv, 1 mg/kg) of 164 min. Also, in data set [2] (po, 3 mg/kg), the AUC(0-inf) worked out at 2050 ng·h/mL, the AUC(0-t) was 2030 ng·h/mL, the Cmax is 401 ng/mL and the MRT inf stood at 327 min. In data set [2] (po, 3 mg/kg), the Tmax is 165 min and the half-life is 200 min. The same compound displayed a Vss_obs in data set [2] of 2.772 L/kg. On hERG channel, this compound came in with an IC50 of 35500 nM. For the same compound, the half-maximal inhibitory concentration (IC50) at BRD4 (BD1) turned out to be 3.4 ± 0.2 nM.

For `Cn1cc(-c2cc(N3CCCCS3(=O)=O)ccc2Oc2ccc(F)cc2F)c2cc(C(=O)O)[nH]c2c1=O` [Compound 27], the IC50 in data set [1] was above 100 nM; on BRD4 (BD1) it was 14.3 ± 4.52 nM. Moreover, at BRD4 (BD1) (ratio of IC50 values), the “fold less potent than compound 2 against BRD4” value is above 4 fold.

With `CCS(=O)(=O)Nc1ccc(Oc2ccc(F)cc2F)c(-c2cc(Nc3ccncn3)c(=O)n(C)c2)c1` [Compound 11], the concentration for half-maximal inhibition (IC50) (in data set [1]; on BRD4 (BD1)) was above 100 nM each time.

As to `CN1CCN(CCCNC(=O)c2cc3c(-c4cc(N5CCCS5(=O)=O)ccc4Oc4ccc(F)cc4F)cn(C)c(=O)c3[nH]2)CC1` [Compound 32], the IC50 in data set [1] was above 100 nM; on BRD4 (BD1), 0.75 ± 0.07 nM.

Turning to `Cn1cc(-c2cc(N3CCCCS3(=O)=O)ccc2N[C@@H]2C[C@@H](CO)[C@@H](O)C2)c2cc[nH]c2c1=O` [Compound 39], the IC50 is above 100 nM in data set [1] and 3.42 ± 0.25 nM at BRD4 (BD1).

Turning to `Cn1cc(-c2cc(N3CCCS3(=O)=O)ccc2Oc2ccc(F)cc2F)c2cc(C(N)=O)[nH]c2c1=O` [Compound 28], the “fold less potent for the HH pathway than against BRD4” value in data set [1] (GLI-luc IC50 vs BRD4 (BD1) IC50) was determined as 16 fold. Besides, the IC50 is 1.5 ± 0.39 nM in data set [1], above 40000 nM against hERG channel and 0.09 ± 0.04 nM on BRD4 (BD1).

The values are drawn from PMC7893122 (Acta Pharmaceutica Sinica. B, 2020).
